Active and inactive are the calls of the source. The rule behind the calls is not given here.
System: Escherichia coli
Test: Inhibition of [3H]norepinephrine binding to Escherichia coli Qsec by liposome-based scintillation counting assay
Method in brief: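 Liposomes reconstituted with QseC were loaded with tritiated norepinephrine (5 μM) by freeze-thaw in liquid N2 and held 10 min at room temperature, so unbound signal could diffuse out. They were pelleted at 12,000g for 5 min and counted for tritium. Counts were normalized to liposomes loaded with 5 μM tyrosine. Compound was tested at 5 pM and 5 fM.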

Activity	Compound
inactive	CC(C)NCC(O)COc1cccc2ccccc12 (configuration not stated)
Active	Cc1ccc(N(CC2=NCCN2)c2cccc(O)c2)cc1

— ChEMBL document CHEMBL1152867, “Targeting QseC signaling and virulence for antibiotic development” (Science, 2008)
